We go through eight compounds from ChEMBL document CHEMBL1154697, “Design, synthesis and docking studies of new furobenzopyranones and pyranobenzopyranones as photoreagent towards DNA and as antimicrobial agents” (2010).

The structures appear in SMILES notation.

Type in all cases: functional
Experiment [1] deals with Bacillus subtilis. Nature of the experiment: Antimicrobial activity against Bacillus subtilis pretreated 3 hrs before UV photosensitization measured after overnight reincubation under dark condition by agar plate disc diffusion method. In short, it runs like this:
(§1)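 B. subtilis 18 h broth culture (0.02 ml) mixed into 10 ml liquefied nutrient agar (beef extract, peptone, K2HPO4, agar). Each dish carries a DMF disc and a xanthotoxin disc (10 mg/ml DMF). Test plates kept dark at 37 °C for 3 h for diffusion, then uncovered and exposed to 365 nm UV for 20 min. A duplicate plate left unirradiated in the incubator overnight. Inhibition zones measured.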

Experiment [2] relates to Bacillus subtilis. Nature of the experiment: Antimicrobial activity against 20 mins UV photosensitized Bacillus subtilis measured after overnight reincubation under dark condition by agar plate disc diffusion method. In short, it runs like this: as §1
The test system of another experiment is Escherichia coli. Nature of the experiment: Antibacterial activity against Escherichia coli at 50 mg/mL after 48 hrs by agar plate disc diffusion method. The note with it: read-out: IZ. In short, it runs like this:
(§2)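 Discs placed on nutrient agar plates (15 ml agar seeded with 0.2 mL of 18 h liquid culture of each organism); plates incubated 37 °C for 48 h, inhibition zone diameter read in mm around each disc. DMF-impregnated discs as solvent control; tetracycline (antibacterial) and amphotericin B (antifungal) references run concurrently.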

For a further experiment, the system named is Staphylococcus aureus. Nature of the experiment: Antibacterial activity against Staphylococcus aureus at 50 mg/mL after 48 hrs by agar plate disc diffusion method. Particulars: read-out: IZ. The essentials: as §2
The next experiment concerns Candida albicans. Nature of the experiment: Antifungal activity against Candida albicans at 50 mg/mL after 48 hrs by agar plate disc diffusion method. The note with it: read-out: IZ. In short, it runs like this: as §2

With `Cc1c(C(=O)NNC(=S)NCc2ccccc2)c(=O)oc2ccc3c(-c4ccccc4)cc(=O)oc3c12`, the “inhibition zone (IZ)” value in the experiment with Bacillus subtilis [1] was 18 millimeter; in the experiment on Bacillus subtilis [2], 22 millimeter. For the same compound, the values for the zone of inhibition at 50000 µg/mL with Escherichia coli and in the experiment with Staphylococcus aureus were 20 mm and 30 mm, respectively.

Regarding `COc1c2occc2c(OC)c2c(C)c(C(=O)NNC(=S)NCc3ccccc3)c(=O)oc12`, the “inhibition zone (IZ)” value in the experiment with Bacillus subtilis [1] is on record as 10 millimeter; with Bacillus subtilis [2] it was 12 millimeter.

`COc1c2occc2c(OC)c2c(C)c(-c3nnc(S)n3Cc3ccccc3)c(=O)oc12`: the “inhibition zone (IZ)” value with Bacillus subtilis [2] came to 11 millimeter.

Turning to `Cc1c(-c2nnc(S)n2Cc2ccccc2)c(=O)oc2ccc3c(-c4ccccc4)cc(=O)oc3c12`, the “inhibition zone (IZ)” value in the experiment on Bacillus subtilis [2] is given as 12 millimeter.

On to `COc1c2occc2c(OC)c2c(C)c(C(=O)NN)c(=O)oc12`, for which the “inhibition zone (IZ)” value stood at 12 millimeter in the experiment with Bacillus subtilis [1] and 14 millimeter in the experiment with Bacillus subtilis [2]. Also, in the experiment with Escherichia coli, the zone of inhibition at 50000 µg/mL was 18 mm.

For `C[C@@H]1[C@H](O)[C@@H](C)/C=C/C=C/C=C/C=C/C=C/C=C/C=C/[C@H](O[C@@H]2O[C@H](C)[C@@H](O)[C@H](N)[C@@H]2O)C[C@@H]2O[C@](O)(C[C@@H](O)C[C@@H](O)[C@H](O)CC[C@@H](O)C[C@@H](O)CC(=O)O[C@H]1C)C[C@H](O)[C@H]2C(=O)O` [AMPHOTERICIN B], the zone of inhibition at 50000 µg/mL in the experiment with Candida albicans came to 30 mm.

Regarding `COc1c2occc2cc2ccc(=O)oc12` [METHOXSALEN], in the experiment on Bacillus subtilis [2], the “inhibition zone (IZ)” value is on record as 12 millimeter.

Turning to `CN(C)[C@@H]1C(O)=C(C(N)=O)C(=O)[C@@]2(O)C(O)=C3C(=O)c4c(O)cccc4[C@@](C)(O)[C@H]3C[C@@H]12` [TETRACYCLINE], the “inhibition zone (IZ)” value with Bacillus subtilis [1] amounted to 30 millimeter. For the same compound, the zone of inhibition at 50000 µg/mL stood at 34 mm with Escherichia coli and 36 mm in the experiment on Staphylococcus aureus.
